The subject of one test is Dengue virus. Put plainly: Inhibition of Dengue virus NS2B-NS3 protease using Abz-NleKRRS-3-(NO2)Y as substrate at 50 uM preincubated for 15 mins measured every sec for 15 mins by fluorimetric analysis.
A further test deals with Prothrombin (Bos taurus) (UniProt P00735). Put plainly: Inhibition of bovine plasma thrombin using Boc-Val-Pro-Arg-AMC as substrate at 25 uM preincubated for 15 mins measured after 10 mins by fluorimetric assay. The essentials: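 Purchased bovine plasma thrombin at 10 nM final, preincubated 15 min with 25 μM inhibitor; reaction started with 50 μM substrate. Buffer 50 mM Tris-HCl pH 7.5, 150 mM NaCl, 0.05% Tween 20. Triplicate, averaged.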

Test [1] concerns Escherichia coli. Briefly: Inhibition of Escherichia coli MurA using PEP as substrate assessed as inorganic phosphate release at 25 uM preincubated for 10 mins measured after 60 mins […].
Test [2] has as its system Escherichia coli. Put plainly: Inhibition of Escherichia coli MetAP at 10 uM after 15 mins by fluorescence analysis.

The source made the active and inactive calls.

For the compound `COc1ccc(/C=C2\NC(=S)NC2=O)cc1`, the inhibition in the test on Dengue virus is 50%; against Prothrombin (Bos taurus), 13%. Further, the inhibition entry with Escherichia coli [1] and in the test on Escherichia coli [2] was “inactive” each time.
As to `O=C1NC(=S)N/C1=C\c1cccc(O)c1`, the inhibition in the test on Dengue virus came out at 28%; on Prothrombin (Bos taurus), 12%; with Escherichia coli [1], 21%; with Escherichia coli [2], 15%.
Take `COc1ccc(/C=C2\NC(=O)NC2=O)cc1`: the inhibition with Dengue virus came out at 24%; on Prothrombin (Bos taurus) it was 10%; in the test with Escherichia coli [2], 10%. In addition, in the test on Escherichia coli [1], the inhibition result is “inactive”.
For `Cn1cc(/C=C2\NC(=O)NC2=O)c2ccccc21`, the inhibition with Dengue virus worked out at 34%; against Prothrombin (Bos taurus), 20%. The inhibition result in the test on Escherichia coli [1] and with Escherichia coli [2] was “inactive” each time.
As to `C/C(=C1/SC(=S)NC1=O)c1cccs1`, the results for the inhibition in the test with Dengue virus, against Prothrombin (Bos taurus) and in the test with Escherichia coli [1] were 45%, 17% and 11%, respectively. In the test on Escherichia coli [2], the inhibition result is “inactive”.
With `O=C1NC(=S)NC1Cc1cccs1` (stereo not given), the inhibition entry in the test on Dengue virus, on Prothrombin (Bos taurus), in the test with Escherichia coli [1] and in the test on Escherichia coli [2] was “inactive” in each case.
In the case of `COc1ccc(/C=C2\NC(=S)NC2=O)cc1OC`, the inhibition in the test with Dengue virus turned out to be 44%; against Prothrombin (Bos taurus), 20%; in the test with Escherichia coli [1], 18%; with Escherichia coli [2], 11%.
The like results for `O=C1NC(=S)N/C1=C\c1ccc(Cl)s1` were, in that order, 42%, 29%, 22% and “inactive”.
Consider `Cn1cc(/C=C2\SC(=S)NC2=O)c2ccccc21`, for which the inhibition came to 45% in the test with Dengue virus, 27% against Prothrombin (Bos taurus), 18% in the test with Escherichia coli [1] and 12% in the test with Escherichia coli [2].
With `COc1cccc(/C=C2\SC(=O)NC2=O)c1`, the inhibition in the test on Dengue virus came out at 17%; on Prothrombin (Bos taurus), 11%; in the test with Escherichia coli [1], 25%; with Escherichia coli [2], 10%.
The corresponding values for `O=C1NC(=S)N/C1=C\C=C\c1ccco1` are 37%, 38%, 69% and 23%.
The corresponding values for `COc1ccccc1/C=C1\SC(=S)NC1=O` are 33%, 11%, 10% and “inactive”.
For `O=C1NC(=S)S/C1=C\C=C\c1ccco1`, the inhibition came out at 26% with Dengue virus, 28% against Prothrombin (Bos taurus), 94% in the test on Escherichia coli [1] and 14% with Escherichia coli [2].
As for `NC(=O)CC[C@@H]1NC(=S)NC1=O`, the inhibition with Dengue virus turned out to be 10%; in the test with Escherichia coli [1], 25%. Also, the inhibition entry at Prothrombin (Bos taurus) and with Escherichia coli [2] was “inactive” in each case.
Turning to `O=C1NC(=S)N/C1=C\c1cnc[nH]1`, the inhibition was determined as 29% with Dengue virus, 30% on Prothrombin (Bos taurus), 57% in the test on Escherichia coli [1] and 83% in the test on Escherichia coli [2].
The like results for `O=C1NC(=O)/C(=C/c2ccc(Br)s2)S1` were, in that order, “inactive”, 19%, 62% and 12%.
The like results for `O=C1NC(=S)S/C1=C\c1ccco1` were, in that order, 52%, 25%, 17% and “inactive”.
The corresponding values for `O=C1NC(=O)/C(=C/c2cccs2)S1` are 11%, 24%, 30% and 11%.
In the case of `O=C1NC(=S)S/C1=C\C1CCCCC1`, the inhibition in the test with Dengue virus was determined as 22%; against Prothrombin (Bos taurus) it was 29%; with Escherichia coli [1] it was 13%; in the test on Escherichia coli [2], 40%.
The corresponding values for `O=C1NC(=S)N/C1=C\c1ccc(O)cc1` are 48%, 39%, 11% and “inactive”.
For `CC(=O)N1C(=S)NC(=O)[C@@H]1CCCCN`, the inhibition entry in the test with Dengue virus, at Prothrombin (Bos taurus) and in the test on Escherichia coli [2] was “inactive” throughout. In addition, the inhibition in the test on Escherichia coli [1] came out at 12%.
Regarding `O=C1NC(=S)N/C1=C\c1ccccc1`, the values for the inhibition in the test on Dengue virus, against Prothrombin (Bos taurus) and in the test with Escherichia coli [2] were 35%, 17% and 12%, respectively. Also, in the test with Escherichia coli [1], the inhibition entry was “inactive”.
The corresponding values for `C/C(=C1/SC(=S)NC1=O)c1ccccc1` are 23%, 19%, “inactive” and 33%.
The like results for `C/C(=C1/NC(=S)NC1=O)c1cccs1` were, in that order, 43%, 20%, 42% and 50%.
The like results for `COc1ccc(/C=C2\SC(=O)NC2=O)cc1OC` were, in that order, 16%, 23%, 13% and “inactive”.
For `O=C1NC(=O)/C(=C/c2ccc(Cl)cc2Cl)S1`, the inhibition in the test with Dengue virus is 13%; against Prothrombin (Bos taurus), 28%. Also, the inhibition result with Escherichia coli [1] and in the test with Escherichia coli [2] was “inactive” throughout.
For the compound `COc1ccccc1/C=C1\NC(=S)NC1=O`, the inhibition in the test on Dengue virus is 28%; against Prothrombin (Bos taurus), 15%; in the test with Escherichia coli [1], 10%; in the test on Escherichia coli [2], 18%.
The like results for `O=C1NC(=O)/C(=C/c2ccccc2)S1` were, in that order, 25%, 15%, “inactive” and “inactive”.
The corresponding values for `O=C1NC(=O)[C@@H](Cc2ccccc2)N1` are “inactive”, “inactive”, “inactive” and “inactive”.
The corresponding values for `O=C1NC(=S)N[C@H]1Cc1ccccc1` are “inactive”, “inactive”, 17% and 12%.
As to `O=C1NC(=O)[C@H](Cc2ccccc2)N1`, the inhibition entry in the test with Dengue virus, at Prothrombin (Bos taurus) and in the test with Escherichia coli [1] was “inactive” throughout. Also, the inhibition in the test on Escherichia coli [2] came to 22%.
`O=C1NC(=O)/C(=C/c2ccc3ccccc3c2)N1`: the inhibition in the test on Dengue virus is 36%; with Escherichia coli [2], 46%. Further, the inhibition result on Prothrombin (Bos taurus) and in the test on Escherichia coli [1] was “inactive” throughout.
`CC(=O)n1cc(/C=C2\SC(=S)NC2=O)c2ccccc21`: the inhibition in the test with Dengue virus was 46%; on Prothrombin (Bos taurus), 31%; with Escherichia coli [1], 18%. Also, the inhibition entry in the test on Escherichia coli [2] is “inactive”.
With `O=C1NC(=S)S/C1=C\c1ccc2ccccc2c1`, the inhibition with Dengue virus was 56%; at Prothrombin (Bos taurus), 28%; with Escherichia coli [1], 15%; with Escherichia coli [2], 14%.
Consider `COc1ccccc1/C=C1\SC(=O)NC1=O`, for which the inhibition amounted to 17% in the test on Dengue virus, 11% against Prothrombin (Bos taurus), 25% with Escherichia coli [1] and 10% in the test on Escherichia coli [2].
Regarding `O=C1NC(=S)S/C1=C\c1ccc(O)c(O)c1`, the inhibition turned out to be 50% with Dengue virus, 35% at Prothrombin (Bos taurus), 89% in the test with Escherichia coli [1] and 65% with Escherichia coli [2].
The corresponding values for `Cn1cc(/C=C2\SC(=O)NC2=O)c2ccccc21` are 41%, 25%, “inactive” and “inactive”.
`O=C1NC(=O)/C(=C/c2c[nH]c3ccccc23)N1`: the inhibition in the test with Dengue virus worked out at 36%; against Prothrombin (Bos taurus) it was 15%. In addition, the inhibition result in the test with Escherichia coli [1] and with Escherichia coli [2] was “inactive” in each case.
In the case of `O=C1NC(=S)N/C1=C\c1ccccn1`, the inhibition in the test on Dengue virus turned out to be 47%; on Prothrombin (Bos taurus), 38%; in the test with Escherichia coli [1], 13%; in the test on Escherichia coli [2], 95%.
The like results for `O=C1NC(=O)/C(=C/c2ccc3ccccc3c2)S1` were, in that order, “inactive”, 19%, “inactive” and “inactive”.
The like results for `CCC/C=C/C1SC(=S)NC1=O` (stereo not given) were, in that order, 23%, 11%, 88% and “inactive”.
The corresponding values for `O=C1NC(=O)/C(=C/c2ccc(Cl)s2)S1` are 11%, 29%, 38% and “inactive”.
Take `O=C1NC(=O)/C(=C/c2sccc2Cl)S1`: the inhibition worked out at 23% with Dengue virus, 11% against Prothrombin (Bos taurus) and 12% in the test on Escherichia coli [1]. Moreover, the inhibition entry in the test on Escherichia coli [2] is “inactive”.
The corresponding values for `COc1cccc(/C=C2\NC(=O)NC2=O)c1` are 18%, “inactive”, “inactive” and “inactive”.
The like results for `O=C1NC(=S)N/C1=C\c1c(F)c(F)c(F)c(F)c1F` were, in that order, 24%, 29%, 17% and 13%.

The values above are taken from ChEMBL document CHEMBL1955761, “Privileged scaffolds or promiscuous binders: a comparative study on rhodanines and related heterocycles in medicinal chemistry” (J Med Chem, 2012).
